The text below walks through data of ChEMBL document CHEMBL1152588, “New potent P-glycoprotein modulators with the cucurbitane scaffold and their synergistic interaction with doxorubicin on resistant cancer cells” (Bioorg Med Chem, 2009).

Each structure is given as a SMILES string.

Data set [1] has as its system L5178Y. Description: Reversal of human MDR1-mediated multidrug resistance in mouse L5178Y cells expressing MDR1 assessed as mean fluorescence intensity of rhodamine-123 uptake after 10 mins by flow cytometry. Type of data set: functional. In a few lines:
(§1)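 Parental and MDR1-transfected L5178 cells at 2×10^6/mL in serum-free McCoy's 5A. Compound (0.5–20 µM; verapamil 22 µM as positive control) added 10 min at room temperature, then rhodamine 123 20 min at 37 °C. Cells washed twice, resuspended in PBS, flow cytometry on 10,000 cells (FSC, SSC, mean FL-1). FAR = (MDR treated/MDR control)/(parental treated/parental control); single representative experiment.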

In data set [2] the test system is L5178Y. Put plainly: Antiproliferative activity against multidrug resistance mouse L5178Y cells expressing human MDR1 after 72 hrs by MTT assay. Type of data set: functional. Particulars: read-out: ID50 (the source's name). In a few lines:
(§2)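 L5178 mouse T-cell lymphoma cells, parental or transfected with human MDR1 via pHa MDR1/A retrovirus. Transfected cells were kept under 60 ng/mL colchicine. Cells grew in McCoy's 5A with 10% heat-inactivated horse serum at 37 °C, 5% CO2. 1×10^4 cells/well with rising compound concentrations, 72 h at 37 °C. MTT 4 h, SDS 10% overnight, OD 550 nm (ref 630 nm). % inhibition vs cell/medium controls; ID50 mean ± SD of three experiments.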
A general note: Tetrazolium dyes change colour on reduction, which living cells bring about.

The nature of data set [3]: Octanol-water partition coefficient, log D of the compound. Type of data set: physicochemical.
For data set [4], the system named is L5178Y. Description: Antiproliferative activity against mouse L5178Y cells after 72 hrs by MTT assay. Type of data set: functional. Particulars: read-out: ID50 (the source's name). In short, it runs like this:
as §2

Data set [5] concerns the target T1, ATP-dependent translocase ABCB1 (Homo sapiens, UniProt P08183). Description: Reversal of human MDR1-mediated multidrug resistance in mouse L5178Y cells expressing MDR1 assessed as forward scatter count measured by cell size ratio at 20 uM after 10 mins by flow cytometry. Type of data set: cell-based. In short, it runs like this: as §1
(Flow cytometry measures light scatter and fluorescence of single cells or particles in a stream.)

Data set [6] concerns the target T1, ATP-dependent translocase ABCB1. Description: Reversal of human MDR1-mediated multidrug resistance in mouse L5178Y cells expressing MDR1 assessed as forward scatter count measured by cell size ratio at 2 uM after 10 mins by flow cytometry. Type of data set: cell-based. In a few lines:
as §1

Data set [7] has the same target. Description: Reversal of human MDR1-mediated multidrug resistance in mouse L5178Y cells expressing MDR1 assessed as side scatter count measured by cell size ratio at 20 uM after 10 mins by flow cytometry. Type of data set: cell-based. In short, it runs like this:
as §1

Data set [8] has as its system L5178Y. Description: Reversal of multidrug resistance in mouse L5178Y cells assessed as mean fluorescence intensity of rhodamine-123 uptake after 10 mins by flow cytometry. Type of data set: functional. In short, it runs like this: as §1
Data set [9] addresses T1, ATP-dependent translocase ABCB1. Description: Reversal of human MDR1-mediated multidrug resistance in mouse L5178Y cells expressing MDR1 assessed as fluorescence activity ratio at 2 uM after 10 mins by rhodamine-123 exclusion test. Type of data set: cell-based. In a few lines: as §1
For data set [10] the target is unchanged. Description: Reversal of human MDR1-mediated multidrug resistance in mouse L5178Y cells expressing MDR1 assessed as side scatter count measured by cell size ratio at 2 uM after 10 mins by flow cytometry. Type of data set: cell-based. In short, it runs like this:
as §1

Data set [11] has the same target. Put plainly: Reversal of human MDR1-mediated multidrug resistance in mouse L5178Y cells expressing MDR1 assessed as mean fluorescence intensity of rhodamine-123 uptake at 2 uM after 10 mins by flow cytometry. Type of data set: cell-based. In short, it runs like this:
as §1

Data set [12] shares this target. Put plainly: Reversal of human MDR1-mediated multidrug resistance in mouse L5178Y cells expressing MDR1 assessed as mean fluorescence intensity of rhodamine-123 uptake at 20 uM after 10 mins by flow cytometry. Type of data set: cell-based. In a few lines:
as §1

Data set [13] shares this target. Put plainly: Reversal of human MDR1-mediated multidrug resistance in mouse L5178Y cells expressing MDR1 assessed as fluorescence activity ratio at 20 uM after 10 mins by rhodamine-123 exclusion test. Type of data set: cell-based. In a few lines: as §1
Data set [14] concerns L5178Y. Put plainly: Potentiation of doxorubicin-induced anticancer activity against mouse L5178Y cells expressing MDR1 assessed as fractional inhibitory concentration after 72 hrs by checkerboard microplate assay. Type of data set: functional. In a few lines:
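Checkerboard combination on MDR1-transfected L5178 lymphoma cells: doxorubicin diluted along one plate axis, resistance modifier along the other; 5×10^4 cells/well; 72 h at 37 °C in CO2 incubator; growth read by MTT staining. FIC = ID50 in combination/ID50 alone for each agent; summed FIX <0.5 synergism, 0.51–1 additive, 1–2 indifferent, >2 antagonism.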

T1 sequence (P08183 whole entry): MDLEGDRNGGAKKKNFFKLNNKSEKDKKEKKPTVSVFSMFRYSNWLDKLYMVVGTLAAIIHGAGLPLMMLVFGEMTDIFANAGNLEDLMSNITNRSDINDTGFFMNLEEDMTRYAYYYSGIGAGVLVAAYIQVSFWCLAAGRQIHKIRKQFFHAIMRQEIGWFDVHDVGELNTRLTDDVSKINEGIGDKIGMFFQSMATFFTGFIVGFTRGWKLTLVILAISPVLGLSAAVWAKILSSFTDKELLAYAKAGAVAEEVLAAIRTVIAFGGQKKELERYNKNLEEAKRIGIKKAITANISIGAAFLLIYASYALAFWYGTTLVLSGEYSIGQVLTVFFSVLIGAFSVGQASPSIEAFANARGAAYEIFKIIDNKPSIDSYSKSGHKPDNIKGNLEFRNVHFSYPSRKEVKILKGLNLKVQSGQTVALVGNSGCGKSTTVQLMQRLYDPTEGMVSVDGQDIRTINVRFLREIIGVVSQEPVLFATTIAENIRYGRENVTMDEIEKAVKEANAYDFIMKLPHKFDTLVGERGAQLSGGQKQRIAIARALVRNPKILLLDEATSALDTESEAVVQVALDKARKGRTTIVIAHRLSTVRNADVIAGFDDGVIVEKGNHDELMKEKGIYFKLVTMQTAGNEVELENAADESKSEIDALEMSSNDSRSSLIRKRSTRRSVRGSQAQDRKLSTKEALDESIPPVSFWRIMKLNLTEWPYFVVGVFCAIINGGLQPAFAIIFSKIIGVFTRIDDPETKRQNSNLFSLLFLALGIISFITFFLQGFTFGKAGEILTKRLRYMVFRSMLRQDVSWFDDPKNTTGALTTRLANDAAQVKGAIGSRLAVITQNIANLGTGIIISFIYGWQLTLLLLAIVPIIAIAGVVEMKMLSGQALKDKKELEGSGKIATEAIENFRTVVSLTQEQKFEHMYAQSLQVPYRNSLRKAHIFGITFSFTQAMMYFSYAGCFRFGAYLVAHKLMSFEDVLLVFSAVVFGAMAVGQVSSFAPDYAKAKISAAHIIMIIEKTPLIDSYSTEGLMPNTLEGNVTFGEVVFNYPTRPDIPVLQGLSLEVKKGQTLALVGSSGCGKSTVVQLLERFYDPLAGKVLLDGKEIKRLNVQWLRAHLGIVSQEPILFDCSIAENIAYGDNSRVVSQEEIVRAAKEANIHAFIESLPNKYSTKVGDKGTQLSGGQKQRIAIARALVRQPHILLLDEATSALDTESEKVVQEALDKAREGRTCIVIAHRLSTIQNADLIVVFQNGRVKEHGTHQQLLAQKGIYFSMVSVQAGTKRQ

The term logD denotes the decadic logarithm of the distribution of all forms, ionised or not, between an organic phase and buffer at a given pH. Higher therefore signals a more lipophilic compound. For `C[C@H](C/C=C/C(C)(C)O)[C@H]1CC[C@@]2(C)[C@@H]3[C@@H](O)C=C4[C@@H](CC[C@H](O)[C@]4(C)CO)[C@]3(C)CC[C@]12C` [BALSAMINAGENIN A], the Activity came to 10.6 with L5178Y [1]; 447.4 in data set [5]; 441.8 in data set [6]; 257.6 in data set [7]; 959.5 with L5178Y [8]; 1.07 in data set [9]. Also, the Activity in data set [10] is 261.2; in [11] it was 13.95; in data set [12], 579.8; in data set [13] it was 44.3. The figures for the IC50 with L5178Y [2] and in the data set with L5178Y [4] were 25.9 µM and 19.5 µM, respectively. The same compound had a pH-dependent lipophilicity (logD) in [3] of 5.2.

Turning to `COC(C)(C)/C=C/C[C@@H](C)[C@H]1CC[C@@]2(C)[C@@H]3[C@@H](O)C=C4[C@@H](CC[C@H](O)[C@]4(C)CO)[C@]3(C)CC[C@]12C` [BALSAMINAGENIN B], the Activity in the data set with L5178Y [1] was 10.6; in [5], 454.4; in data set [6], 428.7; in data set [7], 238.6; in the data set with L5178Y [8] it was 959.5; in data set [9], 5.98. Further, the Activity in data set [10] is listed as 261.1; in data set [11], 78.4; in data set [12] it was 1365.1; in data set [13] it was 104.2. Besides, the results for the IC50 in the data set on L5178Y [2] and in the data set with L5178Y [4] were 16.8 µM and 15.4 µM, respectively. In [3], this compound yielded a pH-dependent lipophilicity (logD) of 5.8. For the same compound, the “fractional inhibitory concentration index (FICI)” value with L5178Y [14] came out at 0.18.

As for `COC(C)(C)/C=C/C[C@@H](C)[C@H]1CC[C@@]2(C)[C@@H]3[C@@H](O[C@H]4O[C@@H](CO)[C@H](O)[C@H](O)[C@@H]4O)C=C4[C@@H](CC[C@H](O)C4(C)C)[C@]3(C)CC[C@]12C` [BALSAMINOSIDE A], the Activity with L5178Y [1] is 10.6; in [5], 441.6; in data set [6], 429.6; in data set [7], 249.7; with L5178Y [8] it was 959.5; in [9] it was 1.45. Moreover, the Activity turned out to be 253.8 in data set [10], 19 in data set [11], 1171.1 in data set [12] and 89.4 in data set [13]. The IC50 is 20.8 µM with L5178Y [2] and 8.3 µM in the data set on L5178Y [4]. Moreover, the logD in [3] came to 5.3. The “fractional inhibitory concentration index (FICI)” value in the data set on L5178Y [14] is recorded as 0.37.

`CO[C@H]1C=C2[C@@H](CC[C@H](O)C2(C)C)[C@]2(C)CC[C@]3(C)[C@@H]([C@H](C)C[C@H](C=C(C)C)OC(C)=O)CC[C@@]3(C)[C@H]12` [KARAVOATE A]: the IC50 with L5178Y [2] turned out to be 34.8 µM; in the data set with L5178Y [4], 26 µM. In [3], this compound displayed a log distribution coefficient (logD) of 8. Further, the Activity in data set [5] was found to be 518.1; in data set [6] it was 470.2; in data set [7] it was 222.4; in data set [9], 35.2; in data set [10], 254.9; in data set [11], 671.2. Besides, the results for the Activity in [12] and in data set [13] were 612.7 and 34.2, respectively. The “fractional inhibitory concentration index (FICI)” value in the data set with L5178Y [14] was found to be 0.44.

Take `CO[C@H]1C=C2[C@@H](CC[C@H](OC(C)=O)C2(C)C)[C@]2(C)CC[C@]3(C)[C@@H]([C@H](C)C[C@H](C=C(C)C)OC(C)=O)CC[C@@]3(C)[C@H]12` [KARAVOATE B]: the figures for the IC50 in the data set with L5178Y [2] and with L5178Y [4] were 60.2 µM and 48.8 µM, respectively. Also, the logD in data set [3] came out at 8.6. Moreover, the Activity in [5] was 462.9; in data set [6], 454.9; in data set [7], 249.3; in data set [9], 5.7; in data set [10] it was 247; in [11], 102.1. The Activity in data set [12] is 671.2; in [13], 37.5.

As to `CCC(=O)O[C@@H](C=C(C)C)C[C@@H](C)[C@H]1CC[C@@]2(C)[C@@H]3[C@@H](OC)C=C4[C@@H](CC[C@H](O)C4(C)C)[C@]3(C)CC[C@]12C` [KARAVOATE C], the IC50 was determined as 43.5 µM with L5178Y [2] and 41.4 µM in the data set on L5178Y [4]. The compound further had a logD in [3] of 8.3. Also, the Activity was 481.3 in data set [5]; 466.3 in [6]; 242.5 in [7]; 1.7 in data set [9]; 249.9 in data set [10]; 30.3 in [11]. The results for the Activity in [12] and in [13] were 726.8 and 40.6, respectively.

As for `CCC(=O)O[C@H]1CC[C@@H]2C(=C[C@H](OC)[C@@H]3[C@@]2(C)CC[C@]2(C)[C@@H]([C@H](C)C[C@H](C=C(C)C)OC(=O)CC)CC[C@@]32C)C1(C)C` [KARAVOATE D], the IC50 in the data set with L5178Y [2] and in the data set with L5178Y [4] was over 133 µM each time. The compound further yielded a logD in data set [3] of 8.9. Moreover, the Activity in [5] is reported as 463.1; in [6] it was 454; in data set [7], 230.8; in [9], 0.9; in data set [10], 237.9; in data set [11] it was 16.2. The Activity in [12] came to 42.3; in [13], 2.4.

Turning to `CCCC(=O)O[C@@H](C=C(C)C)C[C@@H](C)[C@H]1CC[C@@]2(C)[C@@H]3[C@@H](OC)C=C4[C@@H](CC[C@H](O)C4(C)C)[C@]3(C)CC[C@]12C` [KARAVOATE E], the IC50 in the data set on L5178Y [2] stood at 73.8 µM; in the data set on L5178Y [4] it was 51 µM. Further, the log distribution coefficient (logD) in [3] turned out to be 8.7. In addition, the Activity in data set [5] is reported as 461.9; in [6], 448.7; in [7], 236.3; in data set [9], 1; in data set [10], 235.9; in [11], 18. Besides, the results for the Activity in data set [12] and in [13] were 388.7 and 21.7, respectively.
